Source: ChEMBL document CHEMBL5678799 (Biochem J, 2009)
Calls of active or inactive are those of the source. The calls are words filed in the database; no cut-off is given here.

Key:
[1] = target: Phosphorylase b kinase gamma catalytic chain, skeletal muscle/heart isoform (Homo sapiens) (UniProt Q16816); experiment: Inhibition of recombinant human N-terminal GST-tagged PHKgamma1 (2 to 297 residues) expressed in Escherichia coli assessed as remaining activity at 1 uM using phosphorylase b peptide as substrate incubated for 30 mins in presence of [gamma-33P]ATP by filter binding method relative to control
Method in brief: (§1)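 Incubation was 30 min at room temperature (21 °C) under conditions linear with time and enzyme amount. Activity is reported as percent of control lacking compound, triplicate mean ± S.D.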

[2] = target: SRSF protein kinase 1 (Homo sapiens) (UniProt Q96SB4); experiment: Inhibition of recombinant human N-terminal GST-tagged SRPK1 (2 to 654 residues) expressed in Escherichia coli assessed as remaining activity at 1 uM using RSRSRSRSRSRSRSR as substrate incubated for 30 mins in presence of [gamma-33P]ATP by filter binding assay relative to control; method in brief: as §1
[3] = target: Dual specificity tyrosine-phosphorylation-regulated kinase 2 (Homo sapiens) (UniProt Q92630); experiment: Inhibition of recombinant human N-terminal GST-tagged DYRK2 (3 to 528 residues) expressed in Escherichia coli assessed as remaining activity at 10 uM using KKISGRLSPIMTEQ as substrate incubated for 30 mins in presence of [gamma-33P]ATP by filter binding method relative to control
Method in brief: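 Run robotically for 30 min at 21 °C under linear conditions. Compound at 1 or 10 µM. Percentage activity remaining versus control without compound, triplicate mean ± S.D.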

[4] = target: Mitogen-activated protein kinase 1 (Homo sapiens) (UniProt P28482); experiment: Inhibition of recombinant human N-terminal GST-tagged ERK2 (2 to 360 residues) expressed in Escherichia coli assessed as remaining activity at 10 uM using MBP as substrate incubated for 30 mins in presence of [gamma-33P]ATP by filter binding method relative to control; method in brief: as §1
[5] = target: Mitogen-activated protein kinase 15 (Homo sapiens) (UniProt Q8TD08); experiment: Inhibition of recombinant human N-terminal His6-tagged ERK8 (2 to 544 residues) expressed in baculovirus infected Sf21 cells assessed as remaining activity at 10 uM using MBP as substrate incubated for 30 mins in presence of [gamma-33P]ATP by filter binding method relative to control
Method in brief: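 Radiometric kinase panel run robotically at room temperature (21 °C) for 30 min, linear in time and enzyme. […] Activity is expressed as percent of control without compound, from triplicate determinations ± S.D.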

[6] = target: Mitogen-activated protein kinase 9 (Homo sapiens) (UniProt P45984); experiment: Inhibition of recombinant human N-terminal His6-tagged JNK2alpha2 (1 to 424 residues) expressed in baculovirus infected Sf21 cells assessed as remaining activity at 10 uM using ATF2 as substrate incubated for 30 mins in presence of [gamma-33P]ATP by filter binding method relative to control
[7] = target: Serine/threonine-protein kinase 26 (Homo sapiens) (UniProt Q9P289); experiment: Inhibition of recombinant human N-terminal His6-tagged MST4 (1 to 416 residues) expressed in baculovirus infected Sf21 cells assessed as remaining activity at 10 uM using MBP as substrate incubated for 30 mins in presence of [gamma-33P]ATP by filter binding method relative to control
[8] = target: Mitogen-activated protein kinase 14 (Homo sapiens) (UniProt Q16539); experiment: Inhibition of recombinant human N-terminal GST-tagged P38alpha (1 to 360 residues) expressed in Escherichia coli assessed as remaining activity at 10 uM using MBP as substrate incubated for 30 mins in presence of [gamma-33P]ATP by filter binding method relative to control; method in brief: as §1
[9] = target: Phosphatidylinositol 4-phosphate 3-kinase C2 domain-containing subunit beta (Homo sapiens) (UniProt O00750); experiment: Inhibition of PI3KC2beta (unknown origin) assessed as remaining activity at 10 uM using phosphatidylinositol as substrate incubated for 30 mins in presence of ATP relative to control
Method in brief: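 PI3KC2β assayed with 20 μM phosphatidylinositol, 0.2 mM ATP, 2 mM MgCl2, in Tris/HCl pH 7.5 with CHAPS, 30 min at room temperature. Stopped with EDTA, product detected by time-resolved FRET competition with PtdIns3P–biotin and SGK PX domain. Activity as % of no-compound control, triplicate.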

HEK293 = experiment: Inhibition of PI3K in serum starved HEK293 cells expressing GST-tagged-AKT1 S473D mutant assessed as reduction in IGF1-stimulated AKT1 phosphorylation at Thr308 residue at 100 to 1000 nM incubated for 20 mins by immunoblot analysis; assay type: cell-based; details: Homo sapiens, dose 100-1000 nM
Method in brief: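 HEK-293 cells transfected with wild-type or S473D GST–Akt1. At 24 h, serum-starved 16 h, pretreated 30 min with inhibitor, then stimulated with IGF-1 for 20 min. Lysates immunoblotted for Thr308 phosphorylation. Three separate experiments.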

[10] = target: Mitogen-activated protein kinase; ERK1/ERK2 (Homo sapiens) (UniProt P27361+P28482); experiment: Inhibition of ERK1/2 in serum starved/PMA-stimulated HEK293 cells assessed as reduction in RSK phosphorylation at S227 residues at 1 uM incubated for 30 mins by immunoblot analysis; assay type: cell-based
[11] = target: Serine/threonine-protein kinase mTOR (Mus musculus) (UniProt Q9JLN9); experiment: Inhibition of mTOR in MEF cells assessed as reduction in 4E-BP1 phosphorylation at S65 residues at 1 uM incubated for 30 mins by immunoblot analysis; assay type: cell-based
Method in brief: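 HEK-293 cells or MEFs cultured in 10% serum and treated 30 min with inhibitor. Lysed in Tris lysis buffer. Lysates immunoblotted for 4E-BP1 phosphorylated at Thr37/Thr46 and Ser65, with mobility shift noted. Three experiments.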

mTORC1 (Homo sapiens) [12] = target: T1, mTORC1 (Homo sapiens) (UniProt P42345+Q8N122+Q9BVC4); details: HEK293, dose 30.0 nM, time 30.0 min
mTORC1 (Homo sapiens) [13] = target: T1, mTORC1 (Homo sapiens); details: HEK293, dose 30-1000 nM, time 30.0 min
mTORC1 (Homo sapiens) [14] = target: T1, mTORC1 (Homo sapiens); details: HEK293, dose 30-1000 nM, time 30.0 min; remark: listed apart in the source
mTORC2 (Homo sapiens) [15] = target: T2, mTORC2 (Homo sapiens) (UniProt P42345+Q6R327+Q9BVC4+Q9BPZ7); details: HEK293, dose 30-1000 nM, time 30.0 min
mTORC2 (Homo sapiens) [16] = target: T2, mTORC2 (Homo sapiens); details: HEK293, dose 30-100 nM, time 30.0 min
[17] = target: Serine/threonine-protein kinase D1 (Homo sapiens) (UniProt Q15139); experiment: Inhibition of recombinant human N-terminal His6-tagged PKD1 (2 to 912 residues) expressed in baculovirus infected Sf21 cells assessed as remaining activity at 10 uM using KKLNRTLSVA as substrate incubated for 30 mins in presence of [gamma-33P]ATP by filter binding method relative to control

Sequence of Serine/threonine-protein kinase 26 (Homo sapiens) (Q9P289 2-416 limits assumed): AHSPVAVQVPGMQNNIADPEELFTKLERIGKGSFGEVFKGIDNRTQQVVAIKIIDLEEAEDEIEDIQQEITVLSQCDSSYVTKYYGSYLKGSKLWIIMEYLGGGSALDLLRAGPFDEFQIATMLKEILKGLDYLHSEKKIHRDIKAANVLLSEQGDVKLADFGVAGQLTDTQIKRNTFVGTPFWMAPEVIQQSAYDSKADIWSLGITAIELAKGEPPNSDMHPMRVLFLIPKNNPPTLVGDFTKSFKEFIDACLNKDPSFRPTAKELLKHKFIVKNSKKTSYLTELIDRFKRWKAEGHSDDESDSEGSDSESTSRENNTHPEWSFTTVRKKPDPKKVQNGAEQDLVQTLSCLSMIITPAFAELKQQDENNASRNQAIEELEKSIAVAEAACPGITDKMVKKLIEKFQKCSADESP
Sequence of SRSF protein kinase 1 (Homo sapiens) (Q96SB4 whole entry, the tested form may be a part): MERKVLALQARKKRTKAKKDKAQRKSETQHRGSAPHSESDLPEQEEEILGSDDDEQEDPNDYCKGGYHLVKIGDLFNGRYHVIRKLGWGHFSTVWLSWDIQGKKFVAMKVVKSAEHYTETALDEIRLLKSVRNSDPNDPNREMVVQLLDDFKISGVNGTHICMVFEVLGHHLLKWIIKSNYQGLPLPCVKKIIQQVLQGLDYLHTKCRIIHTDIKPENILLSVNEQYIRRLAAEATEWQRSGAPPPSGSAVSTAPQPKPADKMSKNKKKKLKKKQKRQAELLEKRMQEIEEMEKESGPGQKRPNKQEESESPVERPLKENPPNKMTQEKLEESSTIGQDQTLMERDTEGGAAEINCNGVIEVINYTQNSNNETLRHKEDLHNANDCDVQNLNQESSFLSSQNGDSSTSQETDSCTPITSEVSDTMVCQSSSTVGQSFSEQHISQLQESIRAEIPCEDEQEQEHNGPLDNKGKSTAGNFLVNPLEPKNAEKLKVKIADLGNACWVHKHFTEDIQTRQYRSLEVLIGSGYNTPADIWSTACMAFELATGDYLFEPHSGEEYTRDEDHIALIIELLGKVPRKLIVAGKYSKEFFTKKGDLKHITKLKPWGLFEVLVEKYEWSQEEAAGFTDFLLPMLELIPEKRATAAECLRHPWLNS
Sequence of Mitogen-activated protein kinase 1 (Homo sapiens) (P28482 whole entry, the tested form may be a part): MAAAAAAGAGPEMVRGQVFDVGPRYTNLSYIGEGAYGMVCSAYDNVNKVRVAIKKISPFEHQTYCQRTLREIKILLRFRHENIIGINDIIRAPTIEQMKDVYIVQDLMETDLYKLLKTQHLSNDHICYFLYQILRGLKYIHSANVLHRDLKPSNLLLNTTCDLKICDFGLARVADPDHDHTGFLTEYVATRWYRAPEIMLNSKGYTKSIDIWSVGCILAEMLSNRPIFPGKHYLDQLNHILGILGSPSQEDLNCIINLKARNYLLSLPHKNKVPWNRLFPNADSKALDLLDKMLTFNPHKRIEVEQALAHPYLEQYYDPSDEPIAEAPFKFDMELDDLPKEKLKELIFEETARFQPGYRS
Sequence of Mitogen-activated protein kinase 9 (Homo sapiens) (P45984 whole entry, looked up, the tested form may be a part): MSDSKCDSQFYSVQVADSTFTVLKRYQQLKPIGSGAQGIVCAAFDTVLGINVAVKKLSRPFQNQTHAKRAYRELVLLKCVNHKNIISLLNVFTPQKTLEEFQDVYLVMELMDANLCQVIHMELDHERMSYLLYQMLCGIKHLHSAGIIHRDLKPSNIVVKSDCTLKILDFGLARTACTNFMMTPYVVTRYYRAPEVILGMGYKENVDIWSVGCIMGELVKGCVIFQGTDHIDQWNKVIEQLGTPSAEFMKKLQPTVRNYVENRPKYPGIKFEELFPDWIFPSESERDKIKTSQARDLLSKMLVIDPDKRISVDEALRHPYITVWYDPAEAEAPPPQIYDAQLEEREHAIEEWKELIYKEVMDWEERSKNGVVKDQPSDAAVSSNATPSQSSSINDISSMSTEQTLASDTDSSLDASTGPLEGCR
Sequence of Phosphorylase b kinase gamma catalytic chain, skeletal muscle/heart isoform (Homo sapiens) (Q16816 whole entry, looked up, the tested form may be a part, canonical isoform): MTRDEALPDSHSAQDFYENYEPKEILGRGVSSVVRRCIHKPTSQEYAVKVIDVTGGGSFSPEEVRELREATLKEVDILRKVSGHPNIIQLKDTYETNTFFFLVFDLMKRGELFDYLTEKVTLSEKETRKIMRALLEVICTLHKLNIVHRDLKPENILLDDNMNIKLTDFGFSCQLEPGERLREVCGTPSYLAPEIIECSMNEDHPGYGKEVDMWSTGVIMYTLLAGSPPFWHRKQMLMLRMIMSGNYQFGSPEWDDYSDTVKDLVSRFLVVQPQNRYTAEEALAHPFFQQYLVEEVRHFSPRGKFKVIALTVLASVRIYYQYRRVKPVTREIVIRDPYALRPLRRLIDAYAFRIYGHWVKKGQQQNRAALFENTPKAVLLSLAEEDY
Sequence of Mitogen-activated protein kinase; ERK1/ERK2 (Homo sapiens) (P27361 whole entry, looked up): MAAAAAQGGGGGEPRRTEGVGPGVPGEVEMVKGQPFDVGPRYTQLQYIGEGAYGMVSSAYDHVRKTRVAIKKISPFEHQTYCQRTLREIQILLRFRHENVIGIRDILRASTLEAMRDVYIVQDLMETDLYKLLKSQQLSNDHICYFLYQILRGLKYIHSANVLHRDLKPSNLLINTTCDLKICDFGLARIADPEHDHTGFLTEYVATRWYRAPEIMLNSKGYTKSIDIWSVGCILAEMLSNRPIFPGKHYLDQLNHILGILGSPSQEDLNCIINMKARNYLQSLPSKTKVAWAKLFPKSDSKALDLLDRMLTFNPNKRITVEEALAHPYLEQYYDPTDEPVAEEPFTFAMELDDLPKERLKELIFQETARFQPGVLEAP
Sequence of Mitogen-activated protein kinase; ERK1/ERK2 (Homo sapiens) (P28482 whole entry, looked up): as the sequence (P28482 whole entry, the tested form may be a part) above
Sequence of Mitogen-activated protein kinase 14 (Homo sapiens) (Q16539 whole entry, the tested form may be a part): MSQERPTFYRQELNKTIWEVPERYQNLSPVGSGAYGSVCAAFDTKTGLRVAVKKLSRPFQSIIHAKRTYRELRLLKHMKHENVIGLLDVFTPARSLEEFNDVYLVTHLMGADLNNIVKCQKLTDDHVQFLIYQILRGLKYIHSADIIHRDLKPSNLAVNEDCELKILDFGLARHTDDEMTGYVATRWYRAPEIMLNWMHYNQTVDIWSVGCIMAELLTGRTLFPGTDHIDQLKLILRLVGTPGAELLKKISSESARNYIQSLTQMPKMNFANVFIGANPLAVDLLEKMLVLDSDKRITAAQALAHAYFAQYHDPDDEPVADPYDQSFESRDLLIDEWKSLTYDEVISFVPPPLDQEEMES
Sequence of Phosphatidylinositol 4-phosphate 3-kinase C2 domain-containing subunit beta (Homo sapiens) (O00750 whole entry, the tested form may be a part): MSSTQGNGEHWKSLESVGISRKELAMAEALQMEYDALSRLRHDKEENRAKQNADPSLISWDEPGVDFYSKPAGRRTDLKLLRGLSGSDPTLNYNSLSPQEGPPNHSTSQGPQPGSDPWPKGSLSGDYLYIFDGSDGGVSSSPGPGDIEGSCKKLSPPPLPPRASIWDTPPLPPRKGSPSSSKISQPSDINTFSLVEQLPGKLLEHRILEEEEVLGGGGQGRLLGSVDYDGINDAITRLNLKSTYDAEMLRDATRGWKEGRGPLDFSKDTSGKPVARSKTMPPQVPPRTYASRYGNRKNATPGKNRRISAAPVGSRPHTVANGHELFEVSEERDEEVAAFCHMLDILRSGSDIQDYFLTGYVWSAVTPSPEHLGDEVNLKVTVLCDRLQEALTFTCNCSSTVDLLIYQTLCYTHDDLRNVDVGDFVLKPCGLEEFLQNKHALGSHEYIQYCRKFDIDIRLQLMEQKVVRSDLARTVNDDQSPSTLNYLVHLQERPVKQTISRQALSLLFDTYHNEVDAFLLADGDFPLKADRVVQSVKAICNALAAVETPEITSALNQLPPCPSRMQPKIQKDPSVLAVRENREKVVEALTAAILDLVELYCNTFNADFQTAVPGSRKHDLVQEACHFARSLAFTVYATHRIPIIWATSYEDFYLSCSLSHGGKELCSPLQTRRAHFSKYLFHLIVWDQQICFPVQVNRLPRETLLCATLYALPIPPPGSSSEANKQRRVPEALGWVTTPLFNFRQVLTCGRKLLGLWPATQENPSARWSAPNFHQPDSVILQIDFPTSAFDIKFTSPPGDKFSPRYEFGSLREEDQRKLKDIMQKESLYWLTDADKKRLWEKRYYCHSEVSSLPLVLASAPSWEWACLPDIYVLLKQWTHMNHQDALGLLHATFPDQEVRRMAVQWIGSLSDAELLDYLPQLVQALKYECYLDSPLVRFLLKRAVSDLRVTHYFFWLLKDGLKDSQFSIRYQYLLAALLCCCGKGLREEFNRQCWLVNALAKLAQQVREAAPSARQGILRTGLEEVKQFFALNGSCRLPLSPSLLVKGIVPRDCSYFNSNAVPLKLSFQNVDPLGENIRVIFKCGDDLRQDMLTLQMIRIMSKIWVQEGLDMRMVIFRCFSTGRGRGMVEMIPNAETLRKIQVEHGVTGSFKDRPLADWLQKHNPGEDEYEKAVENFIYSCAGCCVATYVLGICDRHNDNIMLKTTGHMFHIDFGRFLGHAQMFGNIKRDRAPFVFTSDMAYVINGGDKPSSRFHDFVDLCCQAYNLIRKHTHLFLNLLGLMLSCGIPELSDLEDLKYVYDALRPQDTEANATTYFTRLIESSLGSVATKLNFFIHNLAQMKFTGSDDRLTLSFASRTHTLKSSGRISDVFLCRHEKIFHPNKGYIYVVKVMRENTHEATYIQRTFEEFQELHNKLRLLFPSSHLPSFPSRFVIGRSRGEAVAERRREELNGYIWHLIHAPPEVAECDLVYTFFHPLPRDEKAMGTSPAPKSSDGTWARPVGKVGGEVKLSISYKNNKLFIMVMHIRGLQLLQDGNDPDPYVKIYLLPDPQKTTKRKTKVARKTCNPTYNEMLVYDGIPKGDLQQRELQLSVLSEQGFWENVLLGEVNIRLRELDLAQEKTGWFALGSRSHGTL

**Q.** COc1ccc(-c2ccc3c(N4CCOCC4)nc(N4C[C@@H](C)O[C@@H](C)C4)nc3n2)cc1CO [Ku-0063794] was tested. Which Activity [1] did it give?
**A.** 89%

**Q.** And the Activity [2]?
**A.** 101%

**Q.** What about the Activity [3] of the same compound?
**A.** 96%

**Q.** And the Activity [4]?
**A.** 92%

**Q.** What about the Activity [5] of the same compound?
**A.** 92%

**Q.** What about the Activity [6] of the same compound?
**A.** 103%

**Q.** And the Activity [7]?
**A.** 86%

**Q.** And the Activity [8]?
**A.** 96%

**Q.** What about the Activity [9] of the same compound?
**A.** 82%

**Q.** And the inhibition (HEK293)?
**A.** inactive

**Q.** And the inhibition [10]?
**A.** inactive

**Q.** And the inhibition [11]?
**A.** Active

**Q.** What about the inhibition (mTORC1 (Homo sapiens) [12]) of the same compound?
**A.** Active

**Q.** And the inhibition (mTORC1 (Homo sapiens) [13])?
**A.** Active

**Q.** And the inhibition (mTORC1 (Homo sapiens) [14])?
**A.** Dose-Dependent Effect

**Q.** And the inhibition (mTORC2 (Homo sapiens) [15])?
**A.** Dose-Dependent Effect

**Q.** And the inhibition (mTORC2 (Homo sapiens) [16])?
**A.** Active

**Q.** And the Activity [17]?
**A.** 101%
